This note sets out measurements from ChEMBL document CHEMBL3259533, “A new convenient synthetic method and preliminary pharmacological characterization of triazinediones as prokineticin receptor antagonists” (Eur J Med Chem, 2014).

Calls of active or inactive are those of the source. The calls are words filed in the database; no cut-off is given here.

For assay [1], the system named is Mus musculus. Description: Analgesic activity in C57Bl/6 mouse assessed as inhibition of Bv8-induced decrease in latencies to paw withdrawal administered as intraplantar route at 48 degC after 15 to 180 mins. The class given is functional, organism-based. An outline of the steps: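 Male C57Bl/6 mice (25–30 g), trained the preceding week. Antagonist in saline, 20 µl intraplantar, 5 min before Bv8 (63 fmol i.pl. in saline). Paw withdrawal latency from 48 °C water measured in triplicate at 15–180 min; %ΔNT = 100×(NTts−NTB)/NTB. Separate group of 5 mice per dose; EC50 with 95% confidence intervals from dose–response curves.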

The subject of assay [2] is Mus musculus. Put plainly: Analgesic activity in C57Bl/6 mouse assessed as changes in basal thermal sensitivity up to 120 pmol administered as intraplantar route at 48 degC after 15 to 180 mins. Type of assay: functional, organism-based. An outline of the steps: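 Male C57Bl/6 mice (25–30 g), trained in paw-immersion test the preceding week. Compound in saline, 20 µl intraplantar, up to 120 pmol. Hind paw dipped in 48 °C water; withdrawal latency measured three times at 15–180 min post-dose versus baseline (mean of last three pre-dose readings). Result as % change from baseline; 5 mice per dose.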

With `COc1ccc(Cn2c(NCCNC(=N)N)nc(=O)n(Cc3ccc(F)cc3)c2=O)cc1`, in the assay with Mus musculus [1], the EC50 is on record as 0.31 pmol. Also, the outcome in the assay on Mus musculus [2] was inactive.

Consider `COc1ccc(Cn2c(=O)nc(NCCNC(=N)N)n(Cc3ccc(I)cc3)c2=O)cc1`, for which the EC50 in the assay on Mus musculus [1] was 39 pmol. In addition, the outcome in the assay on Mus musculus [2] was inactive.

For `COc1ccc(Cn2c(=O)nc(NCCNC(=N)N)n(Cc3ccccc3)c2=O)cc1`, in the assay with Mus musculus [1], the EC50 is listed as 63 pmol. Besides, the result with Mus musculus [2] was inactive.

As to `COc1ccc(Cn2c(NCCNC(=N)N)nc(=O)n(Cc3ccc([N+](=O)[O-])cc3)c2=O)cc1`, the EC50 in the assay on Mus musculus [1] was 48 pmol. Further, in the assay with Mus musculus [2], the outcome was inactive.

With `Cc1ccc(Cn2c(NCCNC(=N)N)nc(=O)n(Cc3ccc(C(F)(F)F)cc3)c2=O)cc1`, the EC50 in the assay on Mus musculus [1] is given as 0.033 pmol. Moreover, the result with Mus musculus [2] was inactive.

With `COc1ccc(Cn2c(=O)nc(NCCNC(=N)N)n(Cc3ccc(Cl)c(Cl)c3)c2=O)cc1`, in the assay on Mus musculus [1], the EC50 is 4.5 pmol. For the same molecule, in the assay on Mus musculus [2], the result was inactive.

On to `COc1ccc(Cn2c(NCCNC(=N)N)nc(=O)n(Cc3ccc(Br)cc3)c2=O)cc1`, for which the EC50 in the assay on Mus musculus [1] worked out at 0.36 pmol. Besides, the outcome in the assay with Mus musculus [2] was inactive.

Turning to `COc1ccc(Cn2c(NCCNC(=N)N)nc(=O)n(Cc3ccc4c(c3)OCO4)c2=O)cc1`, the EC50 in the assay with Mus musculus [1] was determined as 39 pmol. In addition, the result in the assay on Mus musculus [2] was inactive.

For the molecule `COc1ccc(Cn2c(=O)nc(NCCNC(=N)N)n(Cc3ccc(Br)cc3)c2=O)cc1`, the EC50 in the assay on Mus musculus [1] is 4.3 pmol. Also, the result in the assay on Mus musculus [2] was inactive.

With `COc1ccc(Cn2c(NCCNC(=N)N)nc(=O)n(Cc3ccc(I)cc3)c2=O)cc1`, the EC50 with Mus musculus [1] was 51 pmol. In addition, the result in the assay on Mus musculus [2] was inactive.

Take `COc1ccc(Cn2c(NCCNC(=N)N)nc(=O)n(Cc3ccc(C)cc3)c2=O)cc1`: in the assay on Mus musculus [1], the EC50 is 4.4 pmol. Besides, in the assay with Mus musculus [2], the result was inactive.

In the case of `COc1ccc(Cn2c(NCCNC(=N)N)nc(=O)n(Cc3ccc(Cl)cc3)c2=O)cc1`, the EC50 in the assay with Mus musculus [1] is listed as 4 pmol. The outcome with Mus musculus [2] was inactive.

With `COc1ccc(Cn2c(NCCNC(=N)N)nc(=O)n(Cc3ccc(OC)cc3)c2=O)cc1`, the outcome in the assay with Mus musculus [2] was inactive.

Take `Cc1ccc(Cn2c(=O)nc(NCCNC(=N)N)n(Cc3ccc(Cl)c(Cl)c3)c2=O)cc1`: the EC50 with Mus musculus [1] worked out at 5.1 pmol. Also, the outcome with Mus musculus [2] was inactive.

With `COc1ccc(Cn2c(=O)nc(NCCNC(=N)N)n(Cc3ccc(F)cc3)c2=O)cc1`, the EC50 in the assay with Mus musculus [1] was 36 pmol. The outcome in the assay with Mus musculus [2] was inactive.

On to `COc1ccc(Cn2c(=O)nc(NCCNC(=N)N)n(Cc3ccc(C)cc3)c2=O)cc1`, for which, in the assay on Mus musculus [1], the EC50 is recorded as 4.5 pmol. The outcome in the assay on Mus musculus [2] was inactive.

With `COc1ccc(Cn2c(=O)nc(NCCNC(=N)N)n(Cc3ccc(C(F)(F)F)cc3)c2=O)cc1`, the EC50 with Mus musculus [1] is 48 pmol. Moreover, the result in the assay with Mus musculus [2] was inactive.

Turning to `CCc1ccc(Cn2c(=O)nc(NCCNC(=N)N)n(Cc3ccc(OC)cc3)c2=O)cc1`, the EC50 with Mus musculus [1] was 5.8 pmol. Besides, the outcome in the assay with Mus musculus [2] was inactive.

As for `COc1ccc(Cn2c(=O)nc(NCCNC(=N)N)n(Cc3ccc(Cl)cc3)c2=O)cc1`, the EC50 in the assay with Mus musculus [1] came out at 4.4 pmol. Also, in the assay with Mus musculus [2], the result was inactive.

Consider `COc1ccc(Cn2c(NCCNC(=N)N)nc(=O)n(Cc3ccc(C(F)(F)F)cc3)c2=O)cc1`, for which the EC50 with Mus musculus [1] is 51 pmol. Besides, the result in the assay on Mus musculus [2] was inactive.
